The results in this text go back to ChEMBL document CHEMBL3102836, “Dioxatricyclic and oxabicyclic polyketides from Trichocladium opacum” (J Nat Prod, 2014).

Common to all, as to assay type: functional, cell-based
The subject of assay [1] is HCT-116. Nature of the assay: Cytotoxicity against human HCT116 cells after 48 hrs by MTS assay. The settings on record: HCT-116, 48 h. In a few lines: (§1)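 Triplicate wells seeded at (2−5) × 10^3 cells (by growth rate), attached overnight, then medium replaced with medium carrying serial dilutions from 100 mM DMSO stocks (vehicle wells 0.1% DMSO); cisplatin positive control. 48 h at 37 °C, humidified 5% CO2. MTS added, 90 min at 37 °C in dark, absorbance 490 nm; IC50 reported.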
(In general: Tetrazolium assays rely on reduction of a dye to a coloured formazan, in cell work by metabolically active cells.)

For assay [2], the system named is SW480. Nature of the assay: Cytotoxicity against human SW480 cells after 48 hrs by MTS assay. The settings on record: SW480, 48 h. In a few lines:
as §1

Assay [3] has as its system HeLa. Kind of assay: Cytotoxicity against human HeLa cells after 48 hrs by MTS assay. The procedure, abridged: as §1
Assay [4] deals with A549. Kind of assay: Cytotoxicity against human A549 cells after 48 hrs by MTS assay. The settings on record: A549, 48 h. The procedure, abridged: as §1
The test system of assay [5] is HeLa. Kind of assay: Cytotoxicity against human HeLa cells at 20 ug/ml after 48 hrs by MTS assay. In a few lines:
(§2)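 Single-concentration test at 20 μg/mL. Triplicate wells seeded at (2−5) × 10^3 cells, attached overnight, then medium replaced with compound-containing medium (100 mM DMSO stock; vehicle wells 0.1% DMSO); cisplatin positive control. 48 h exposure at 37 °C, humidified 5% CO2. MTS added, 90 min at 37 °C in dark, read at 490 nm.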

Assay [6] deals with HCT-116. Kind of assay: Cytotoxicity against human HCT116 cells at 20 ug/ml after 48 hrs by MTS assay. The procedure, abridged:
as §2

Assay [7] deals with SW480. Nature of the assay: Cytotoxicity against human SW480 cells at 20 ug/ml after 48 hrs by MTS assay. In a few lines: as §2
Assay [8] concerns A549. Nature of the assay: Cytotoxicity against human A549 cells at 20 ug/ml after 48 hrs by MTS assay. The procedure, abridged: as §2

Activity calls are given as the source filed them. The calls are words filed in the database; no cut-off is given here.

Usually IC50 stands for the point on the concentration scale where inhibition reaches its midpoint. Low readings indicate greater potency in that assay, high ones weaker potency in that assay. Consider `C[C@@H](O)[C@@H](O)[C@]12C(=O)O[C@H](C=C[C@@H]1C)[C@H]2O`, for which the IC50 amounted to 41.7 µM in assay [1], 43.6 µM in assay [2], 44.3 µM in assay [3] and 52.3 µM in assay [4].

Turning to `C[C@@H]1C=C[C@H](O)[C@H]2O[C@@]3(C)OC(=O)[C@@]12[C@@H]3O`, the result in assay [5] was inactive. For the same compound, the results for the IC50 in assay [1], in assay [2] and in assay [4] were 48.8 µM, 54.9 µM and 83.6 µM, respectively.

For the compound `COC(=O)[C@]12[C@H](C)[C@H](C[C@H](O)[C@H]1O)O[C@H]2C(C)=O`, the outcome in assay [5], in assay [6], in assay [7] and in assay [8] was inactive.

With `C[C@@H]1C=C[C@H](O)[C@H]2O[C@@]3(C)OC(=O)[C@@]12[C@H]3O`, the outcome in assay [5], in assay [6], in assay [7] and in assay [8] was inactive.

Consider `C[C@@H]1CC[C@H](O)[C@H]2O[C@@]3(C)OC(=O)[C@@]12[C@H]3O`, for which the result in assay [5] was inactive. Further, the results for the 50% inhibitory concentration (IC50) in assay [1], in assay [2] and in assay [4] were 56.6 µM, 51.9 µM and 61 µM, respectively.
